# Data taken from ChEMBL document CHEMBL1811814, “Synthesis and evaluation of indole, pyrazole, chromone and pyrimidine based conjugates for tumor growth inhibitory activities--development of highly efficacious cytotoxic agents” (Eur J Med Chem, 2010).
# Columns and labels:
# Assay type in all cases: functional
# Parameters in all cases: scale not given: the % may be the effect or the level left
# CCRF-CEM = test: Growth inhibition of human CCRF-CEM cells assessed tumor cell growth at 10^-5 M
# Summary of the method: (§1)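 NCI 60-human-tumor-cell-line panel screen. Each compound was tested at a single concentration of 10^-5 M, and percent growth of tumor cells was recorded for each cell line. Growth inhibition was expressed from these percent-growth values.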
# HL-60(TB) = test: Growth inhibition of human HL-60(TB) cells assessed tumor cell growth at 10^-5 M
# Summary of the method: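 HL-60(TB), part of the 60-line panel, tested at a single concentration of 10^-5 M. The read-out is percent tumor cell growth relative to untreated growth.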
# K562 = test: Growth inhibition of human K562 cells assessed tumor cell growth at 10^-5 M; summary of the method: as §1
# MOLT-4 = test: Growth inhibition of human MOLT4 cells assessed tumor cell growth at 10^-5 M; summary of the method: as §1
# [1] = Growth inhibition of human […] cells assessed tumor cell growth at 10^-5 M; summary of the method: as §1
# A549 = test: Growth inhibition of human A549 cells assessed tumor cell growth at 10^-5 M; summary of the method: as §1
# EKVX = test: Growth inhibition of human EKVX cells assessed tumor cell growth at 10^-5 M; summary of the method: as §1
# HOP-62 = test: Growth inhibition of human HOP62 cells assessed tumor cell growth at 10^-5 M; summary of the method: as §1
# HOP-92 = test: Growth inhibition of human HOP92 cells assessed tumor cell growth at 10^-5 M; summary of the method: as §1
# NCI-H226 = test: Growth inhibition of human NCI-H226 cells assessed tumor cell growth at 10^-5 M; summary of the method: as §1
# NCI-H23 = test: Growth inhibition of human NCI-H23 cells assessed tumor cell growth at 10^-5 M; summary of the method: as §1
# NCI-H322M = test: Growth inhibition of human NCI-H322M cells assessed tumor cell growth at 10^-5 M; summary of the method: as §1
# NCI-H460 = test: Growth inhibition of human NCI-H460 cells assessed tumor cell growth at 10^-5 M; summary of the method: as §1
# COLO 205 = test: Growth inhibition of human COLO205 cells assessed tumor cell growth at 10^-5 M; summary of the method: as §1
# HCC 2998 = test: Growth inhibition of human HCC2998 cells assessed tumor cell growth at 10^-5 M; summary of the method: as §1
# HCT-116 = test: Growth inhibition of human HCT116 cells assessed tumor cell growth at 10^-5 M; summary of the method: as §1
# HCT-15 = test: Growth inhibition of human HCT15 cells assessed tumor cell growth at 10^-5 M; summary of the method: as §1
# HT-29 = test: Growth inhibition of human HT-29 cells assessed tumor cell growth at 10^-5 M; summary of the method: as §1
# KM12 = test: Growth inhibition of human KM12 cells assessed tumor cell growth at 10^-5 M; summary of the method: as §1
# SF-268 = test: Growth inhibition of human SF268 cells assessed tumor cell growth at 10^-5 M; summary of the method: as §1
# SF-295 = test: Growth inhibition of human SF295 cells assessed tumor cell growth at 10^-5 M; summary of the method: as §1
# SF-539 = test: Growth inhibition of human SF539 cells assessed tumor cell growth at 10^-5 M; summary of the method: as §1
# SNB-19 = test: Growth inhibition of human SNB19 cells assessed tumor cell growth at 10^-5 M
# Summary of the method: (§2)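 Single-dose screen at 10^-5 M across the 60 human tumor cell line panel, run to NCI standards. The value is the percent growth of each cell line in the presence of compound. Compounds active at this dose moved on to five-concentration testing (10^-4 to 10^-8 M).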
# SNB-75 = test: Growth inhibition of human SNB75 cells assessed tumor cell growth at 10^-5 M; summary of the method: as §2
# U-251 = test: Growth inhibition of human U251 cells assessed tumor cell growth at 10^-5 M; summary of the method: as §2
# LOX IMVI = test: Growth inhibition of human LOXIMVI cells assessed tumor cell growth at 10^-5 M; summary of the method: as §1
# Malme-3M = test: Growth inhibition of human MALME-3M cells assessed tumor cell growth at 10^-5 M; summary of the method: as §1
# M14 = test: Growth inhibition of human M14 cells assessed tumor cell growth at 10^-5 M; summary of the method: as §1
# MDA-MB-435 = test: Growth inhibition of human MDA-MB-435 cells assessed tumor cell growth at 10^-5 M; summary of the method: as §1
# SK-MEL-2 = test: Growth inhibition of human SK-MEL-2 cells assessed tumor cell growth at 10^-5 M; summary of the method: as §1
# SK-MEL-5 = test: Growth inhibition of human SK-MEL-5 cells assessed tumor cell growth at 10^-5 M; summary of the method: as §1
# UACC-257 = test: Growth inhibition of human UACC257 cells assessed tumor cell growth at 10^-5 M; summary of the method: as §2
# UACC-62 = test: Growth inhibition of human UACC62 cells assessed tumor cell growth at 10^-5 M; summary of the method: as §2
# OVCAR-3 = test: Growth inhibition of human OVCAR3 cells assessed tumor cell growth at 10^-5 M; summary of the method: as §1
# OVCAR-4 = test: Growth inhibition of human OVCAR4 cells assessed tumor cell growth at 10^-5 M; summary of the method: as §1
# OVCAR-5 = test: Growth inhibition of human OVCAR5 cells assessed tumor cell growth at 10^-5 M; summary of the method: as §1
# OVCAR-8 = test: Growth inhibition of human OVCAR8 cells assessed tumor cell growth at 10^-5 M; summary of the method: as §1
# NCI/ADR-RES = test: Growth inhibition of human NCI/ADR-RES cells assessed tumor cell growth at 10^-5 M; summary of the method: as §1
# SK-OV-3 = test: Growth inhibition of human SKOV3 cells assessed tumor cell growth at 10^-5 M; summary of the method: as §1
# 786-0 = test: Growth inhibition of human 786-0 cells assessed tumor cell growth at 10^-5 M; summary of the method: as §1
# A498 = test: Growth inhibition of human A498 cells assessed tumor cell growth at 10^-5 M; summary of the method: as §1
# ACHN = test: Growth inhibition of human ACHN cells assessed tumor cell growth at 10^-5 M; summary of the method: as §1
# CAKI-1 = test: Growth inhibition of human Caki1 cells assessed tumor cell growth at 10^-5 M; summary of the method: as §1
# RXF 393 = test: Growth inhibition of human RXF393 cells assessed tumor cell growth at 10^-5 M; summary of the method: as §1
# SN12C = test: Growth inhibition of human SN12C cells assessed tumor cell growth at 10^-5 M; summary of the method: as §1
# UO-31 = test: Growth inhibition of human UO31 cells assessed tumor cell growth at 10^-5 M; summary of the method: as §2
# DU-145 = test: Growth inhibition of human DU145 cells assessed tumor cell growth at 10^-5 M; summary of the method: as §1
# MCF7 = test: Growth inhibition of human MCF7 cells assessed tumor cell growth at 10^-5 M; summary of the method: as §1
# MDA-MB-231 = test: Growth inhibition of human MDA-MB-231 cells assessed tumor cell growth at 10^-5 M; summary of the method: as §1
# BT-549 = test: Growth inhibition of human BT549 cells assessed tumor cell growth at 10^-5 M; summary of the method: as §1
# T47D = test: Growth inhibition of human T47D cells assessed tumor cell growth at 10^-5 M; summary of the method: as §2
# MDA-MB-468 = test: Growth inhibition of human MDA-MB-468 cells assessed tumor cell growth at 10^-5 M; summary of the method: as §1
compound,measurement,setting,value
CC1=NN(c2cccc(Cl)c2)C(=O)/C1=C\c1c[nH]c2ccccc12,Activity,CCRF-CEM,142.91%
same,Activity,HL-60(TB),124.41%
same,Activity,K562,128.85%
same,Activity,MOLT-4,159.76%
same,Activity,[1],103.27%
same,Activity,A549,109.06%
same,Activity,EKVX,79.28%
same,Activity,HOP-62,83.26%
same,Activity,HOP-92,72.8%
same,Activity,NCI-H226,76.77%
same,Activity,NCI-H23,117.91%
same,Activity,NCI-H322M,106.34%
same,Activity,NCI-H460,109.9%
same,Activity,COLO 205,122.84%
same,Activity,HCC 2998,88.48%
same,Activity,HCT-116,101.89%
same,Activity,HCT-15,103.61%
same,Activity,HT-29,114.3%
same,Activity,KM12,106.96%
same,Activity,SF-268,107.91%
same,Activity,SF-295,116.2%
same,Activity,SF-539,100.44%
same,Activity,SNB-19,111.33%
same,Activity,SNB-75,91.42%
same,Activity,U-251,103.49%
same,Activity,LOX IMVI,99.88%
same,Activity,Malme-3M,114.52%
same,Activity,M14,99.91%
same,Activity,MDA-MB-435,108.89%
same,Activity,SK-MEL-2,120.43%
same,Activity,SK-MEL-5,102.28%
same,Activity,UACC-257,122.98%
same,Activity,UACC-62,83.26%
same,Activity,OVCAR-3,105.19%
same,Activity,OVCAR-4,104.32%
same,Activity,OVCAR-5,98.5%
same,Activity,OVCAR-8,107.69%
same,Activity,NCI/ADR-RES,101.48%
same,Activity,SK-OV-3,99.61%
same,Activity,786-0,98.46%
same,Activity,A498,100.75%
same,Activity,ACHN,84.34%
same,Activity,CAKI-1,155.88%
same,Activity,RXF 393,99.54%
same,Activity,SN12C,200.78%
same,Activity,UO-31,88.75%
same,Activity,DU-145,121.25%
same,Activity,MCF7,76.22%
same,Activity,MDA-MB-231,72.74%
same,Activity,BT-549,117.3%
same,Activity,T47D,83.89%
same,Activity,MDA-MB-468,104.9%
